A selection: hits, their analogues and other compounds. The true share with any hit is near 3.1%.
ERAP1 HTS inh – ERAP1 (human) enzyme inhibition. Q9NZ08. recombinant ERAP1, Leu-AMC fluorescence, 60 min. inhibition, % at 10.7 µM. 340,000 tested, 0.15% active;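 active means mean replicate inhibition of at least 30%, or all replicates individually reaching that 30% level; inactive means mean below 30% and not every replicate reaching it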;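 further: 0% = neutral control wells and 100% = L-leucinethiol positive control wells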
CFTR F508del cor – CFTR F508del correction in bronchial cells; CFBE cells, YFP halide quenching; stimulated with forskolin plus potentiator P3; % fluorescence drop versus neutral controls; activity (quench increase), % at 7.58 µM; 350,000 tested, 0.36% active;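 active means mean added fluorescence quench of at least 8% versus neutral control, with both replicates also reaching 8%; inconclusive means only one of the mean or replicate conditions met; inactive means mean below 8% and not both replicates reaching 8%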;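 further: cells transiently co-express mutant CFTR-F508del with the halide-sensitive YFP; corrector assay measuring rescue of mutant channel to the surface after 24 h compound exposure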
S100A4 inh HTS – blocks human S100A4 binding to myosin IIA peptide; inhibition, % at 10.7 µM; 360,000 tested, 0.14% active; P26447; AID 652163; S100A4/TAMRA-MyoIIA peptide fluorescence polarization;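 active means mean inhibition of at least 70% across replicates, with every replicate also reaching that level; inconclusive means mean inhibition reaches 70% but some replicates fall short; inactive means mean inhibition below 70%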
Target sequence (P26447 whole entry, looked up): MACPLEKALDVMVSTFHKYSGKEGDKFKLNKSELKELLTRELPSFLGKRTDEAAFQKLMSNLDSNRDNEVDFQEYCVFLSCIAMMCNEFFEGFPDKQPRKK
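assay system = human S100A4 monomer with TAMRA-labelled myosin IIA peptide | also added = labelled myosin peptide probe, 5 nM | incubation = 5 min between mix addition and reading | control set = DMSO and TFP controls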
Ecoli rRNA inh – inhibits bacterial ribosomal RNA function over humanized ribosomes. GFP signal change (wild-type ribosome), % (concentration not given with the values). 350,000 tested, 1.6% active. E. coli WT GFP vs humanized-ribosome RFP mutants, fluorescence, 24 h; hits give low values; DMSO median 0, no signal -100;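 active means significant combined selectivity score with lowered wild-type GFP, culture density cut under 30%, mutant RFP and density less affected; inactive means any of these conditions unmet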
SIRT5 block – inhibitors of human sirtuin-5 desuccinylase; Purified SirT5, succinyl-peptide AMC, trypsin-coupled fluorescence; inhibition, % at 15 µM; 330,000 tested, 1.1% active; Q9NXA8; in the data active means inhibition above about 15%; inconclusive means no clear call, values can overlap the other calls
Target sequence (Q9NXA8 whole entry, looked up): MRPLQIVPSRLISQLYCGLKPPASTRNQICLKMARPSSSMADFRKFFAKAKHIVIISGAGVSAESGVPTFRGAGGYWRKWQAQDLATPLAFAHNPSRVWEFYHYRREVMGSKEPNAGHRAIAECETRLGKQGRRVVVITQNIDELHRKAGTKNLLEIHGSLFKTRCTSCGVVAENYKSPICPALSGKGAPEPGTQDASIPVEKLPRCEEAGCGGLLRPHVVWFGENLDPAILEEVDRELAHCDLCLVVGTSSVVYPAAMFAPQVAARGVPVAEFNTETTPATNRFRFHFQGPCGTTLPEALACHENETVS
Numbers without * were called inactive; ? = inconclusive; . = no result shown; ! = not active in a repeat.

SMILES	ERAP1 HTS inh	CFTR F508del cor	S100A4 inh HTS	Ecoli rRNA inh	SIRT5 block
CCCC(=O)N1CCN(c2nc3c(OC)ccc(Cl)c3s2)CC1	2	-4	3	-36*	2
C[C@@H]1CCCCO[C@@H](CN(C)C(=O)Nc2ccc3c(c2)OCO3)[C@@H](C)CN([C@H](C)CO)C(=O)c2cc(NS(=O)(=O)c3cccs3)ccc2O1	1	2	-12	3	0
C/C=C/c1ccc(C2[C@H]3CNC[C@@H]2N3S(=O)(=O)c2ccccc2C)cc1 (stereo not given in full)	-3	-5	101*!	-2	2
O=C(N/N=C/c1ccc([N+](=O)[O-])o1)c1cc2c(ccc3ccccc32)o1	-3	-4	0	-24*	4
CCOC(=O)c1nc(C)sc1-c1ccnn1S(=O)(=O)c1ccc(C)cc1	6	1	-5	-22*	-1
CN(C)CCCN1c2ccccc2Sc2ccccc21	2	11*	1	.	-2
COCCOC(=O)N1C(=O)[C@@]2(c3cc(C#Cc4ccc(OC)cc4)ccc31)[C@H](c1ccccc1OCCO)N1[C@H](c3ccccc3)[C@H](c3ccccc3)OC(=O)[C@H]1[C@@H]2C(=O)NC[C@H](O)c1ccccc1	1	-3	-2	.	-6
CC(C)N(C(=O)Nc1ccc2nsnc2c1)C(C)C	-1	0	4	-16*	5
O=C(N/N=C/c1ccc([N+](=O)[O-])o1)c1ccncc1	4	2	-8	-50	2
C[C@H]1CCCCO[C@@H](CN(C)S(=O)(=O)c2cccs2)[C@@H](C)CN([C@@H](C)CO)C(=O)c2cc(NS(=O)(=O)c3cn(C)cn3)ccc2O1	3	0	-8	-6	-7
CN(C)c1ccc2c(c1)[C@@H]1C[C@@H](CC(=O)NCc3ccccc3)O[C@H](CO)[C@@H]1O2	1	3	-45	0	20*
Cc1ccccc1/C=C/c1cc[n+](C)cc1	31*	-2	-3	10	11
O=Cc1ccc2c(c1)CCN2Cc1ccccc1	5	1	-1	-19*	-2
CC1CCc2nc3ccccc3c(C(=O)OCC(=O)N(C)C3CCS(=O)(=O)C3)c2C1 (stereo not given)	0	1	-1	-6	-1
CCCN(C)C[C@@H]1Oc2cc(-c3ccccc3OC)ccc2S(=O)(=O)N([C@@H](C)CO)C[C@@H]1C	4	-2	2	2	-15
CCCNC(=O)[C@H]1[C@H](CO)[C@H]2Cn3c(ccc(C4=CCCC4)c3=O)[C@@H]1N2C(=O)C1CC1	1	0	-1	1	-4
CCCC#Cc1ccc2c(c1)O[C@@H](CN(C)CCC)[C@@H](C)CN([C@@H](C)CO)S2(=O)=O	-1	3	-5	4	1
CCOc1ccc(CCN2C(=O)C(=O)N([C@@H](Cc3ccccc3)CN3CCC[C@@H]3CN3C(=O)C(=O)NC[C@@H]3Cc3ccc(O)cc3)C[C@@H]2Cc2ccccc2)cc1	-1	0	-2	5	38*
O=C(C[C@H]1C[C@@H]2c3cc(NC(=O)C4CCOCC4)ccc3O[C@@H]2[C@H](CO)O1)NCCN1CCCCC1	0	0	115*	5	0
C[C@@H]1CN([C@@H](C)CO)C(=O)c2cc(NS(=O)(=O)c3ccc(Cl)cc3)ccc2O[C@@H](C)CCCCO[C@@H]1CN(C)Cc1ccc(C(F)(F)F)cc1	3	-1	16	1	18*
CO[C@H](CN(C)C(=O)c1ccc2c(c1)OCO2)[C@H](C)CN([C@H](C)CO)S(=O)(=O)c1ccccc1	1	-3	27	2	27*
Cc1cc2cc(CNC(=O)c3ccc(S(=O)(=O)N4CCCC4)cc3)ccc2n1C	4	4	121*	3	-8
C[C@H](NC(=O)C[C@H]1CC[C@H](NC(=O)C2CCOCC2)[C@@H](CO)O1)c1ccccc1	0	2	9	2	-1
C[C@@H]1CCCCO[C@H](CN(C)C(=O)Nc2ccccc2)[C@H](C)CN([C@@H](C)CO)C(=O)c2cc(NC(=O)c3ccccc3)ccc2O1	2	0	-9	-3	-1
COc1cc(SC)ccc1C(=O)N1CCN(c2ccccc2OC)CC1	-5	14*	1	-3	-4
SMILES	ERAP1 HTS inh	CFTR F508del cor	S100A4 inh HTS	Ecoli rRNA inh	SIRT5 block
COc1ccc(-c2nc3c(C)cc(Br)cn3c2Cc2ccccc2)cc1OC	1	-4	-6	-5	-3
COc1cc(/C=N/NC(=O)c2cccnc2)ccc1OS(=O)(=O)c1ccc(C)cc1	-4	0	-6	-23	6
COc1cccc(-c2ccc3n(c2=O)C[C@@H]2[C@@H](CO)[C@H](C(=O)NCC4CC4)N(C)[C@H]32)c1	-2	-3	-2	0	-3
COC(=O)C1=C(C)N(Cc2ccc(C(F)(F)F)cc2)C(=NCc2ccccc2)NC1c1ccc(Cl)cc1 (stereo not given)	-2	2	-2	-42*	.
C[C@@H]1CN([C@H](C)CO)C(=O)c2cccc(NC(=O)Nc3ccc(F)cc3)c2O[C@H]1CN(C)Cc1ccncc1	1	1	2	1	.
CN(C)c1cc[n+](/C(C(=S)Nc2ccc(SC(F)F)cc2)=C(/[O-])c2ccccc2)cc1	0	1	1	-19*	-4
CN(C)c1ccc(/C=N\Nc2ccccn2)cc1	-1	-8	-5	11	-1
O=C(C[C@@H]1C[C@@H]2c3cc(NS(=O)(=O)c4ccc(F)cc4)ccc3O[C@@H]2[C@H](CO)O1)NCCc1ccccc1	0	-3	-3	-4	-1
C[C@@H]1CCCCO[C@@H](CN(C)C(=O)CCC(F)(F)F)[C@H](C)CN([C@H](C)CO)C(=O)c2cc(NC(=O)c3ccncc3)ccc2O1	0	-3	-8	0	2
O=C(NC1CCCC1)N1CCCCN2[C@H](C1)[C@@H](c1ccc(/C=C/c3ccccc3)cc1)[C@@H]2CO	3	-4	-7	-53	16*
O=C(NCc1ccc(S(=O)(=O)Nc2ccccc2Cl)s1)c1ccccc1	2	1	-9	-32*	-1
O=C(Cc1nnc(NC(=O)Nc2ccc(Cl)cc2)s1)NCc1ccccc1	1	1	3	7	38*
CCCOC(=O)c1cccc(NC(=O)COc2ccc([N+](=O)[O-])cc2)c1	2	4	-2	-21*	-8
O=C(C[C@@H]1C[C@@H]2c3cc(NC(=O)Nc4ccccc4F)ccc3O[C@@H]2[C@H](CO)O1)NCC1CC1	6	1	13	-2	4
Cc1ccc(S(=O)(=O)N[C@H]2CC[C@@H](CCNC(=O)CN3CCOCC3)O[C@H]2CO)cc1	-3	-1	-4	-1	-5
COc1cc2c(cc1OC)C(CSc1ccccc1C(=O)O)=NC(C)(C)C2	17	7	-14	-13	0
CCCC(=O)N1CCC2(CC1)CN(C(=O)CN1CCOCC1)[C@H](CO)c1c2c2ccc(OC)cc2n1C	.	0	.	2	.
CC=Cc1ccc2n(c1=O)C[C@H]1[C@H](CO)[C@@H](C(=O)NCCN3CCCC3)N(C(=O)NCCC)[C@@H]21 (mixture of isomers)	-1	-1	-5	3	-8
COc1ccc(OC)c(-c2cc(C(F)(F)F)c3c(n2)sc2c(O)cc(=O)[nH]c23)c1	6	.	-5	10	1
OC[C@@H]1CN(Cc2ccc(-c3ccccc3)cc2)C[C@H](n2cnc3c(Nc4ccccc4)ncnc32)O1	3	-4	-18	-7	-7
C[C@H]1CN([C@@H](C)CO)C(=O)c2cc(C#CCN(C)C)cnc2O[C@@H]1CN(C)C(=O)c1ccc2c(c1)OCO2	2	1	-2	5	-4
